From paper PMC11520922 (International Journal of Nanomedicine, 2024)
Entries after “also recorded” stand apart in the source; their conditions may differ.

Columns and labels:
[1] = clinical; cited from earlier work
[2] = cited from earlier work
[3] = In vivo pharmacokinetic study; parameters: species or system Sprague–Dawley rats
Method in brief: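 Male Sprague–Dawley rats (~300 g) were anaesthetised with Zoletil i.m. at […]. They received test compound in 10% ethanol or as albumin nanoparticles s.c. at 0.33 mg g−1. Blood (400 μL) was drawn from the subclavian vein at 0.08–6 h into heparin tubes. Plasma was spiked with carbamazepine internal standard, deproteinised with methanol, dried and reconstituted in methanol. Analysis was by RP-18 HPLC at 265 nm, and parameters were computed by first-order kinetic modelling.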

[4] = tested on: Peripheral Blood Mononuclear Cells (PBMCs); experiment: Ex vivo peripheral blood mononuclear cells; type: cell-based, male Sprague–Dawley rats; conditions: rat PBMCs
Method in brief: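 PBMCs came from the peripheral blood of male Sprague–Dawley rats. They were isolated by Ficoll–Paque density-gradient centrifugation, collected from the interphase and washed three times in RPMI 1640. Cells were plated at 1×10^6/well in RPMI 1640 with 10% FBS (37 °C, 5% CO2) and incubated overnight with free test compound or albumin-nanoparticle formulation. Viability was then read by the CCK-8 A450 procedure used for HuT-78.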

[5] = cited from earlier work; remark: listed apart in the source
[6] = male, Sprague-Dawley, rat, plasma, sc, 0.333 mg

In the case of `O=C(/C=C/c1cccc(S(=O)(=O)Nc2ccccc2)c1)NO` [Belinostat], the “thrombocytopenia adverse events, Grade 3 to 4” value [1] is given as ~ 7%, the “thrombocytopenia adverse events, all grades” value [1] is given as ~ 16% and the protein binding affinity [2] is given as 92.9–95.8%. For the same compound, the CL ([3]; SD rats, subcutaneous, 0.333 mg g^−1, n = 3) was 5.32 ± 1.53 mL/h, the AUC(0-t) [3, 6] was 62000 ± 28700 ng·h/mL and the Cmax [3, 6] was 8650 ± 780 ng/mL. The Tmax [3, 6] was 0.43 ± 0.13 h, the half-life [3, 6] was 4.66 ± 1.66 h and the “viability of PBMCs” value ([4]; concentration 10 μM) was “decreases”. For the same compound, the “viability (survival) of PBMC” value ([4]; high dose 100 μM) was “did not survive; also recorded: no survival”, the “log P” value [5] was 1.83 and the pKa [5] was 7.87.
